How the values were obtained:
Format in all cases: functional
[1] = test system: SF-268; assay: Anticancer activity against human SF268 cells assessed as cell growth at 100 uM after 48 hrs by sulforhodamine B assay; conditions: SF-268, 48 h, read-out: Activity
[2] = test system: SK-MEL-28; assay: Growth inhibition of human SK-MEL-28 cells after 48 hrs by sulforhodamine B assay; conditions: SK-MEL-28, 48 h
Procedure, shortened: (§1)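 NCI 60-human-tumor-cell-line panel, with compounds tested over a 5-log dose range. Values are taken from dose-response curves as log10 molar concentrations: GI50 is 50% net growth inhibition, TGI is total growth inhibition, and LC50 is 50% net cell death.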

[3] = test system: U-251; assay: Growth inhibition of human U251 cells after 48 hrs by sulforhodamine B assay; conditions: U-251, 48 h
Procedure, shortened: (§2)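 Run in the NCI 60-human-tumour-cell-line panel, tested over a 5-log dose range. Dose–response curves gave three values per cell line, each as a log10 molar concentration: GI50 (50% inhibition of net cell growth), TGI (total inhibition of net growth) and LC50 (50% net cell death). The mean graph midpoint is the arithmetic mean over all lines, with insensitive lines entered at the highest concentration tested.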

[4] = test system: OVCAR-4; assay: Growth inhibition of human OVCAR4 cells after 48 hrs by sulforhodamine B assay; conditions: OVCAR-4, 48 h; procedure, shortened: as §1
[5] = test system: MCF7; assay: Anticancer activity against human MCF7 cells assessed as cell growth at 100 uM after 48 hrs by sulforhodamine B assay; conditions: MCF7, 48 h, read-out: Activity
[6] = test system: SF-295; assay: Growth inhibition of human SF295 cells after 48 hrs by sulforhodamine B assay; conditions: SF-295, 48 h; procedure, shortened: as §1
[7] = test system: SF-268; assay: Growth inhibition of human SF268 cells after 48 hrs by sulforhodamine B assay; conditions: SF-268, 48 h; procedure, shortened: as §1
[8] = test system: A549; assay: Growth inhibition of human A549 cells after 48 hrs by sulforhodamine B assay; conditions: A549, 48 h; procedure, shortened: as §1
[9] = test system: MCF7; assay: Growth inhibition of human MCF7 cells after 48 hrs by sulforhodamine B assay; conditions: MCF7, 48 h; procedure, shortened: as §1
[10] = test system: DU-145; assay: Growth inhibition of human DU145 cells after 48 hrs by sulforhodamine B assay; conditions: DU-145, 48 h; procedure, shortened: as §1
[11] = test system: CAKI-1; assay: Growth inhibition of human Caki1 cells after 48 hrs by sulforhodamine B assay; conditions: CAKI-1, 48 h; procedure, shortened: as §1
[12] = test system: LOX IMVI; assay: Growth inhibition of human LOXIMVI cells after 48 hrs by sulforhodamine B assay; procedure, shortened: as §1
[13] = test system: SW-620; assay: Growth inhibition of human SW620 cells after 48 hrs by sulforhodamine B assay; conditions: SW-620, 48 h; procedure, shortened: as §2
[14] = test system: NCI-H460; assay: Anticancer activity against human NCI-H460 cells assessed as cell growth at 100 uM after 48 hrs by sulforhodamine B assay; conditions: NCI-H460, 48 h, read-out: Activity
[15] = test system: SK-OV-3; assay: Growth inhibition of human SKOV3 cells after 48 hrs by sulforhodamine B assay; conditions: SK-OV-3, 48 h; procedure, shortened: as §1
[16] = test system: SK-MEL-2; assay: Growth inhibition of human SK-MEL-2 cells after 48 hrs by sulforhodamine B assay; conditions: SK-MEL-2, 48 h; procedure, shortened: as §1
[17] = test system: K562; assay: Growth inhibition of human K562 cells after 48 hrs by sulforhodamine B assay; conditions: K562, 48 h; procedure, shortened: as §1
[18] = test system: SK-MEL-5; assay: Growth inhibition of human SK-MEL-5 cells after 48 hrs by sulforhodamine B assay; conditions: SK-MEL-5, 48 h; procedure, shortened: as §1
[19] = test system: NCI-H322M; assay: Growth inhibition of human NCI-H322M cells after 48 hrs by sulforhodamine B assay; procedure, shortened: as §1
[20] = Growth inhibition of human […] cells after 48 hrs by sulforhodamine B assay; procedure, shortened: as §1
[21] = test system: HOP-62; assay: Growth inhibition of human HOP62 cells after 48 hrs by sulforhodamine B assay; conditions: HOP-62, 48 h; procedure, shortened: as §1
[22] = test system: MDA-MB-435; assay: Growth inhibition of human MDA-MB-435 cells after 48 hrs by sulforhodamine B assay; conditions: MDA-MB-435, 48 h; procedure, shortened: as §1
[23] = test system: 786-0; assay: Growth inhibition of human 786-0 cells after 48 hrs by sulforhodamine B assay; conditions: 786-0, 48 h; procedure, shortened: as §1
[24] = test system: UO-31; assay: Growth inhibition of human UO31 cells after 48 hrs by sulforhodamine B assay; conditions: UO-31, 48 h; procedure, shortened: as §2
[25] = test system: M14; assay: Growth inhibition of human M14 cells after 48 hrs by sulforhodamine B assay; conditions: M14, 48 h; procedure, shortened: as §1
[26] = test system: IGROV-1; assay: Growth inhibition of human IGROV1 cells after 48 hrs by sulforhodamine B assay; conditions: IGROV-1, 48 h; procedure, shortened: as §1
[27] = test system: UACC-62; assay: Growth inhibition of human UACC62 cells after 48 hrs by sulforhodamine B assay; conditions: UACC-62, 48 h; procedure, shortened: as §2
[28] = test system: NCI-H522; assay: Growth inhibition of human NCI-H522 cells after 48 hrs by sulforhodamine B assay; conditions: NCI-H522, 48 h; procedure, shortened: as §1
[29] = test system: HCT-116; assay: Growth inhibition of human HCT116 cells after 48 hrs by sulforhodamine B assay; conditions: HCT-116, 48 h; procedure, shortened: as §1
[30] = test system: NCI-H23; assay: Growth inhibition of human NCI-H23 cells after 48 hrs by sulforhodamine B assay; conditions: NCI-H23, 48 h; procedure, shortened: as §1
[31] = read-out: pLC50 (the source's name) (converted)

COc1ccc(CNc2nc3cc(N)cc(N)c3nc2-c2ccccc2)cc1
growth at 100 µM [1]: 0%
GI50 [2]: 17.4 µM
CC50 [2, 31]: 60.3 µM
TGI ([2]; read-out: pTGI (converted)): 32.4 µM
GI50 [3]: 13.5 µM
LC50 (50% net cell kill) [3]: 51.3 µM
TGI ([3]; read-out: pTGI (converted)): 26.3 µM
GI50 [4]: 8.13 µM
CC50 [4, 31]: 47.9 µM
TGI ([4]; read-out: pTGI (converted)): 21.4 µM
growth at 100 µM [5]: 0%
GI50 [6]: 17.8 µM
LC50 (50% net cell kill) [6]: 58.9 µM
TGI ([6]; read-out: pTGI (converted)): 32.4 µM
GI50 [7]: 9.77 µM
LC50 [7]: 49 µM
TGI ([7]; read-out: pTGI (converted)): 21.9 µM
GI50 [8]: 21.4 µM
LC50 [8]: > 100 µM
TGI ([8]; read-out: pTGI (converted)): 60.3 µM
GI50 [9]: 13.2 µM
CC50 [9, 31]: 53.7 µM
TGI ([9]; read-out: pTGI (converted)): 26.3 µM
GI50 [10]: 21.9 µM
CC50 [10, 31]: > 100 µM
TGI ([10]; read-out: pTGI (converted)): 57.5 µM
GI50 [11]: 16.2 µM
CC50 [11, 31]: 79.4 µM
TGI ([11]; read-out: pTGI (converted)): 36.3 µM
GI50 [12]: 13.5 µM
LC50 [12]: 55 µM
TGI ([12]; read-out: pTGI (converted)): 27.5 µM
GI50 [13]: 12.9 µM
CC50 [13, 31]: 70.8 µM
TGI ([13]; read-out: pTGI (converted)): 30.2 µM
growth at 100 µM [14]: 0%
CC50 [15, 31]: > 100 µM
TGI ([15]; read-out: pTGI (converted)): 57.5 µM
GI50 [16]: 14.8 µM
CC50 [16, 31]: 57.5 µM
TGI ([16]; read-out: pTGI (converted)): 28.8 µM
GI50 [17]: 25.1 µM
LC50 [17]: > 100 µM
TGI ([17]; read-out: pTGI (converted)): 97.7 µM
GI50 [18]: 17.8 µM
CC50 [18, 31]: 56.2 µM
TGI ([18]; read-out: pTGI (converted)): 31.6 µM
GI50 [19]: 22.9 µM
LC50 [19]: > 100 µM
TGI ([19]; read-out: pTGI (converted)): 52.5 µM
GI50 [20]: 4.17 µM
LC50 [20]: > 100 µM
TGI ([20]; read-out: pTGI (converted)): 15.8 µM
GI50 [21]: 17.4 µM
LC50 [21]: 69.2 µM
TGI ([21]; read-out: pTGI (converted)): 34.7 µM
GI50 [22]: 10 µM
CC50 [22, 31]: 46.8 µM
TGI ([22]; read-out: pTGI (converted)): 21.9 µM
GI50 [23]: 15.1 µM
CC50 [23, 31]: > 100 µM
TGI ([23]; read-out: pTGI (converted)): 41.7 µM
GI50 [24]: 11.5 µM
CC50 [24, 31]: 72.4 µM
TGI ([24]; read-out: pTGI (converted)): 28.8 µM
GI50 [25]: 18.2 µM
CC50 [25, 31]: 57.5 µM
TGI ([25]; read-out: pTGI (converted)): 32.4 µM
GI50 [26]: 12.9 µM
CC50 [26, 31]: 56.2 µM
TGI ([26]; read-out: pTGI (converted)): 26.9 µM
GI50 [27]: 14.8 µM
CC50 [27, 31]: 58.9 µM
TGI ([27]; read-out: pTGI (converted)): 29.5 µM
GI50 [28]: 10 µM
LC50 [28]: 47.9 µM
TGI ([28]; read-out: pTGI (converted)): 21.9 µM
GI50 [29]: 14.5 µM
LC50 (concentration causing 50% net cell death) [29]: 52.5 µM
TGI ([29]; read-out: pTGI (converted)): 27.5 µM
GI50 [30]: 17 µM
LC50 (50% net cell kill concentration) [30]: 70.8 µM
TGI ([30]; read-out: pTGI (converted)): 34.7 µM

Source: ChEMBL document CHEMBL1137710, “Synthesis and in vitro antitumor activity of new quinoxaline derivatives” (2009)
